Reference: ChEMBL document CHEMBL4513216, “Probing the Open Global Health Chemical Diversity Library for Multistage-Active Starting Points for Next-Generation Antimalarials” (ACS Infect Dis, 2020)

Assay: Toxicity liver stage against HepG2, at 10uM
Type: cell-based
Parameters: test concentration 10 uM, cell line HepG2-A16-CD81EGFP
Conditions: human, HepG2-A16-CD81EGFP cells; read-out: INHIBITION
How it was run: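 Uninfected HepG2-A16-CD81EGFP cells, 3 × 10^3 per well, 1536-well, plated on prespotted compound at 10 μM final, parasite-free screening media added to match infected plates; puromycin 10 μM positive, DMSO 0.5% negative; run in parallel with 48 h PbLuc assay at 37 °C, 5% CO2; viability by CellTiter-Glo luminescence, normalized to controls.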

| SMILES | cytotoxicity at 10 µM [%] |
| --- | --- |
| COc1ccc(CNC[C@H]2COCc3nc4cccnc4n32)cn1 | -0.772 |
| CC(c1ccncc1)N(CCN(C)C)C(=O)Nc1ccc(Cl)cc1 (configuration not stated) | 8.88 |
| COc1ccc(S(=O)(=O)N2CCC(Cn3ccnc3)CC2)cc1 | -0.178 |
| CCCC(=O)NCC(Cc1cccc(F)c1)N1CCCC1=O (configuration not stated) | -2.91 |
| COc1ccc(Cl)cc1NC(=O)N1CCc2nc(NC(C)=O)sc2C1 | 12.1 |
| CN(C)CCN1C[C@@H]2CN(C(=O)C3CC=CC3)C[C@@H]2C1=O | -1.34 |
| CC(C)N(C)Cc1n[nH]c2c1CCN(C(=O)c1cc[nH]n1)C2 | -134 |
| CC(C)c1ccc(-n2nnc(C(=O)O)c2-c2ccccn2)cc1 | 9.18 |
| COc1ccc(-c2nnsc2C(=O)N2CCOCC2)cc1 | 3.03 |
| COCCNC(=O)C[C@@H]1COC[C@H]2CN(C(=O)c3cnccn3)C[C@@H]12 | -12.2 |
| Cc1c(Br)c(C(F)(F)F)nn1C(C)C(=O)O (configuration not stated) | 8.05 |
| Cc1nn(C)c2c(=O)n(Cc3ccc(C#N)cc3)nnc12 | 3.12 |
| COc1ccc(C(C)Nc2ncnc3c2NC(=O)CN3)cc1 (configuration not stated) | 7.83 |
| O=C(c1nn[nH]c1Nc1cccc(Cl)c1)N1CCSCC1 | 20.3 |
| CCCNC(=O)c1nn(CC)cc1NC(=O)C(C)n1ncc(Cl)c1C (configuration not stated) | 7.19 |
| COCCNc1cc(C(=O)N2CCOCC2)nc(C)n1 | 0.598 |
| Cc1nc(NCCc2ccc(Cl)cc2)cc(C(=O)N2CCOCC2)n1 | -4.78 |
| Cc1noc(C)c1-c1cccc(C2CCN(CC(=O)N(C)C)CC2)n1 | 6.33 |
| CCOCCCNc1ncc(-c2cccc(F)c2)c(-c2nccn2C)n1 | 12.5 |
| Cc1nc(C)n(CC(=O)N2CCCC(c3nc(C)n4c(C)csc34)C2)n1 (configuration not stated) | 2.08 |
| NCCCC(=O)NCC1(O)CCN(c2ccnc3cccnc23)C1 (configuration not stated) | 1.58 |
| Cc1c[nH]c(C2COCCN2C(=O)c2n[nH]c(=O)c3ccccc23)n1 (configuration not stated) | -0.555 |
| NC1(CN2CCOCC2)CCCCC1 | 1.72 |

| SMILES | cytotoxicity at 10 µM [%] |
| --- | --- |
| CC(=O)NCCNC(=O)c1nc(C2CC2)n(-c2ccccc2Cl)n1 | 9.74 |
| N#Cc1cn(C2CC2)c(=O)n(Cc2ncc(-c3cccs3)o2)c1=O | 14.8 |
| O=C1CN(Cc2occc2C(=O)NCCc2ccc(F)cc2)CCN1 | -10.2 |
| COC(=O)COc1c(F)cc(Br)cc1C(C)=O | 2.63 |
| CCCn1nc(C(=O)N(C)Cc2nnc3n2CCC3)ccc1=O | 1.77 |
| N#Cc1cccc(S(=O)(=O)NC2CCN(CC(F)(F)F)C2)c1 (configuration not stated) | -1.03 |
| CC1CN(C)CCN1C(=O)c1cccn1Cc1ccncc1 (configuration not stated) | -5.53 |
| CCOC(=O)C(C)NC(=O)CCSc1ccc(F)cc1 (configuration not stated) | 9.13 |
| Cc1csc(CN(CC2CCCO2)C(=O)c2occc2C)n1 (configuration not stated) | 0.489 |
| NC(=O)CN(CC(=O)NCc1cc(F)cc(F)c1)C1CCCC1 | -8.58 |
| Cc1nc(C(C)C)sc1C(=O)N(C)Cc1cnn(C)c1 | 6.45 |
| CCc1nc(C2CCCN(C(=O)C3=NN(CC)C(=O)CC3)C2)no1 (configuration not stated) | -9.28 |
| CC(Nc1cccc2c1OCCO2)C(=O)Nc1cccc(C#N)c1 (configuration not stated) | 4.7 |
| Cn1cc(CC2CC(=O)N(Cc3ccc(Cl)cc3)C2=O)cn1 (configuration not stated) | -0.276 |
| CN(C1CCN(c2ccccn2)CC1)S(=O)(=O)c1ccc(F)cc1 | 11.2 |
| CN1CCN(CC(NCc2ccc(F)c(F)c2)c2ccccc2)CC1 (configuration not stated) | -10 |
| C[S+]([O-])c1nncn1CC(=O)c1cccc(C(F)(F)F)c1 (configuration not stated) | -0.661 |
| NCC1(c2cccc(C(F)(F)F)c2)CCCCC1 | -8.66 |
| CCn1nc2c(cc1=O)CN(Cc1nc3ccccc3o1)CC2 | -8.9 |
| N#Cc1ccc(F)c(CNC(=O)NC(CO)Cc2ccccc2)c1 (configuration not stated) | 1.98 |
| Cn1ccnc1CNC(=O)N(CCCO)C1CCc2ccccc21 (configuration not stated) | -11.6 |
| O=C(NCC(O)c1ccc(F)c(F)c1)c1ccccc1F (configuration not stated) | -3 |
| O=C(CS(=O)(=O)Cc1ccccc1)NCc1ccccc1F | -17.6 |

| SMILES | cytotoxicity at 10 µM [%] |
| --- | --- |
| COc1ccc(CCC(=O)N(C)CCN2CCOCC2)cc1OC | 7.83 |
| CN(Cc1cnn(C)c1)C(=O)NC1CCCC1 | 7.43 |
| Cc1nccc(CNC(=O)Nc2cc(C(F)(F)F)c[nH]c2=O)n1 | -1.16 |
| O=C(c1[nH]nc(C2CC2)c1Cl)N1CCN(C2CC2)CC1 | -5.58 |
| CC(C)c1nsc(NC2CC(=O)N(C(C)(C)C)C2)n1 (configuration not stated) | 5.09 |
| CC(C)CC(=O)Nc1cc(C(=O)N(C)C(C)C)ccc1Cl | -7.62 |
| CC(c1cccnc1)N1CCN(CCc2ccccn2)CC1 (configuration not stated) | -6.18 |
| CS(=O)(=O)N1CCC(OCCCc2ccccc2)C1 (configuration not stated) | 8.13 |
| CCN(CCNCc1cccc(C#N)c1)C1CC1 | -11.3 |
| COc1ccc(C(NCc2cccc(C#N)c2)C2CC2)cc1 (configuration not stated) | 15.9 |
| CN(C)C(=O)c1ccc(NCCNc2ccc3ccccc3n2)nc1 | 4.63 |
| Cc1ccc(C2CSCCN2C(=O)c2cnsn2)o1 (configuration not stated) | 5.11 |
| c1nc(CSc2nnc(C3CC3)s2)cs1 | -5.54 |
| COc1ccc(CNc2nncs2)cc1F | -4.23 |
| CCN(C(=O)CCc1ccc2c(c1)OCO2)C1CC(=O)NC1=O (configuration not stated) | -3.88 |
| Cc1cc(CC(=O)NC2CCCN(c3ccccc3Cl)C2=O)n[nH]1 (configuration not stated) | 3.55 |
| Cc1cc(NC(=O)C(C)N2CCN(c3ccccc3F)CC2)no1 (configuration not stated) | 2.83 |
| COc1cc2ccn(CCCO)c(=O)c2cc1F | -7.91 |
| CC(NC(=O)N1CCC[C@H]1CO)c1noc(-c2ccccc2)n1 (some centres not stated) | -6.67 |
| Cc1ccc2c(c1)OCCN2C(=O)c1ccc(=O)n(C)c1 | -5.88 |
| CC(=O)N1CCN(C(=O)C2SCCc3sccc32)CC1 (configuration not stated) | -11.5 |
| CC(C)Oc1cccc(C(O)CNC(=O)CCc2ccncc2)c1 (configuration not stated) | -3.82 |
| Cc1ccc(C(=O)N2CCCC2c2nnc3n2CCCCC3)o1 (configuration not stated) | -6.05 |

| SMILES | cytotoxicity at 10 µM [%] |
| --- | --- |
| CC1=N[C@@]2(CC[C@@H]3CN(S(=O)(=O)N(C)C)C[C@@H]32)C(=O)N1CC(C)C | 3.16 |
| Cc1cc(C2CCCN2Cc2ccc(C(=O)Nc3nccs3)cc2)on1 (configuration not stated) | -6.03 |
| COCC(O)CNC(=O)c1cc(COc2ccc3c(c2)CCCC3)on1 (configuration not stated) | -147 |
| CC(C)(C)C(=O)N1CCCC1c1ccc(C(=O)N2CCOCC2)s1 (configuration not stated) | -145 |
| CC[C@H](C)[C@@H](CO)NC(C)Cc1ccc(F)cc1 (some centres not stated) | -6.27 |
| CCc1nc(C)c([C@H]2CN(C)C[C@@H]2C(=O)Nc2ccccc2F)[nH]1 | 2.16 |
| CC(C)Oc1cc(N2CC[C@H](CO)[C@@H](O)C2)nc(N)n1 | 2.41 |
| Cc1nnsc1CN1CCCC1c1nc(-c2ccccc2)no1 (configuration not stated) | -45.8 |
| Cc1cccnc1CN(C)C(C(=O)O)c1ccc(-c2ccn[nH]2)cc1 (configuration not stated) | 12.2 |
| CCCc1nnc(NC(C)c2ccc(F)cc2)o1 (configuration not stated) | 2.08 |
| Cc1ccn(-c2cncc(C(N)=O)c2)n1 | 0.0642 |
| Cc1ccccc1CN1CCN(C(=O)c2ccn(C(C)(C)C)c2)CC1 | -0.585 |
| CC(C)c1ncc(CN2C[C@@H](CN3CCCN(C)CC3)[C@@H](CO)C2)cn1 | -9.77 |
| Cc1c(CN2CCCC(C(=O)c3ccccc3)C2)cc(C#N)n1C (configuration not stated) | -6.63 |
| CC(O)c1cn(CC2CCN(C(=O)CN(C)C(C)C)CC2)nn1 (configuration not stated) | -1.58 |
| Cc1cc(C)c2nc(CN3C[C@H](CCO)[C@@H](N)C3)cc(O)c2c1 | 5.29 |
| Cc1nnnn1CCC(=O)N1CCC2(CCC(=O)N(CC3CC3)C2)CC1 | 4.17 |
| Cc1ccnc(CC(C)N(C)Cc2ccc3c(c2)OCCO3)c1 (configuration not stated) | -4.24 |
| COc1ccccc1N1CCN(C(=O)CCn2ccc(C)n2)CC1(C)C | -8.64 |
| O=S(=O)(c1c(N2CCCCC2)ccc2nonc12)N1CCCCC1 | -3.39 |
| COCC(=O)N1CCc2cccc(S(=O)(=O)N3CCN(C)CC3)c2C1 | 5.07 |
| O=C(O)CCc1cc2n(n1)CCCN(C(=O)c1ccc3cc[nH]c3c1)C2 | -13.3 |
| COc1c(CNCc2ccc(N3CCCC3)nc2)c(C(C)C)nn1C | -11.5 |

| SMILES | cytotoxicity at 10 µM [%] |
| --- | --- |
| CSCC(=O)NS(=O)(=O)c1ccc2c(c1)OCCO2 | -9.69 |
| COC(=O)c1cc(C(=O)N2CCCC(C)C2)n(-c2ccccc2)n1 (configuration not stated) | -11.9 |
| COc1ccccc1C(O)CNCc1c(C(C)C)nn(C)c1N(C)C (configuration not stated) | -7.31 |
| CCOc1cc(C)nc(N2CCN(C(=O)CC)CC2)n1 | -6.68 |
| COCCCN(C)C1CCCN(Cc2noc(C)n2)C1 (configuration not stated) | -8.06 |
| Cc1cc(C)c(CNC(=O)N2CCN(c3ncccn3)CC2)c(=O)[nH]1 | -6.28 |
| N#Cc1ccnc(N2CCN(C(=O)Cc3ccc4c(c3)CCO4)CC2)c1 | -4.1 |
| Cc1ccc(CNC(=O)CN2CCCC(Cn3cncn3)C2)s1 (configuration not stated) | -1.78 |
| O=C(CCCNc1ncccn1)N1CCCC(n2cccn2)C1 (configuration not stated) | 7.34 |
| CC(C)COCC(NC(=O)c1ccccn1)c1ccco1 (configuration not stated) | -7.52 |
| Cc1cnn(CC2CCCN2CC(=O)Nc2nc(C)cs2)c1 (configuration not stated) | -6.26 |
| Cn1nc(CN2CCOCC2)c2c1CN(Cc1ccsc1)C2 | -145 |
| CN1CCN(C)C(c2nnc3ccc(C(=O)N4CCOCC4)cn23)C1 (configuration not stated) | -130 |
| Cc1nc(N(C)C)nc2c1COCC21CCN(CC2CC2)C1 (configuration not stated) | -8.94 |
| O=C(c1cnccn1)N1CCCC2(CCN(Cc3ccc(F)cc3)C2)C1 (configuration not stated) | -153 |
| Cn1cc(CN2CCOC3(CCCN(C(=O)c4ccco4)C3)C2)cn1 (configuration not stated) | -23.9 |
| Cn1cc(C[C@H]2[C@H](N3CCOCC3)CCN2c2ncc(F)cn2)cn1 | 7.23 |
| CN(C)C(=O)CN1CCCC12CCCN(c1ncc(F)cn1)C2 (configuration not stated) | -2.51 |
| Cc1nc(N2CCCC2)nc2c1CCN(Cc1ccoc1)CC2 | -134 |
| Cc1nc(CN2C(=O)COC3(CCN(C)CC3)C2C)cs1 (configuration not stated) | -128 |
